# Laboratory results: ChEMBL document CHEMBL1123005, “1-Azacycloalkyl-1,4-benzodiazepin-2-ones with antianxiety-antidepressant actions” (J Med Chem, 1985)
# The source made the active and inactive calls. The calls are words filed in the database; no cut-off is given here.
# Columns and labels:
# Mus musculus [1] = test: Effective dose against tetrabenazine induced ptosis in mice administered subcutaneously; assay type: functional; conditions: sc
# Summary of the method: (§1)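 Male DS mice, 20-27 g, groups of five. Compound given po or sc in saline or gum arabic at 0.1 mL/10 g. Tetrabenazine 50 mg/kg sc given 1, 4 or 24 h later. Ptosis scored 1-4 at 1 h after TBZ, with ridit transformation. Dose for 50% prevention by regression.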
# [2] = target: GABA-A receptor; anion channel (Rattus norvegicus) (UniProt O09028+P15431+P18506+P18508+P19969+P20236+P23574+P23576+P28471+P28473+P30191+P62813+P63079+P63138+Q91ZM7+Q9ES14); test: Binding constant was determined by displacing potential to [3H]-diazepam binding in cerebral cortex homogenates of rat; assay type: tissue-based
# Summary of the method: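 Wistar rat cerebral cortex homogenate incubated with compound and 2 nM [3H]diazepam at 0 °C for 60 min. Bound label trapped on glass filters and counted by scintillation. Ki = IC50/(1 + L/Kd).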
# Mus musculus [3] = test: Effective dose against pentylenetetrazole intoxicity in mice administered through subcutaneous route; NE = no effect at 10 mg/kg; assay type: functional, organism-based; parameters: dose 10 mg/kg
# Mus musculus [4] = test: Effective dose against pentylenetetrazole intoxicity in mice administered orally; assay type: functional
# Mus musculus [5] = test: Effective dose against tetrabenazine induced ptosis in mice administered orally; assay type: functional; summary of the method: as §1
# Rattus norvegicus [6] = test: Effective dose was evaluated by their anticonflict effect in rats when administered through oral route; assay type: functional
# Summary of the method: (§2)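 Wistar rats in groups of 5-8, Geller-Seifter conflict procedure. Rats trained to lever-press for food on a variable-interval 60-s schedule. Oral dosing. A dose counted positive when shocks exceeded 12 or shock ratio exceeded 4 over four consecutive tone periods. ED50 with 95% limits by probit.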
# Rattus norvegicus [7] = species on record: Rattus norvegicus; test: Inhibitory activity against uptake of [3H]norepinephrine into rat brain synaptosomes.; assay type: functional
# Summary of the method: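 P2 synaptosomes from male Wistar rat cerebral cortex incubated with [3H]norepinephrine at 37 °C for 20 min, with compound at 5-6 concentrations. Stopped by Krebs-Henseleit dilution and glass-fibre filtration, then scintillation counting. IC50 taken as the concentration giving 50% uptake inhibition.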
# Rattus norvegicus [8] = test: Percent inhibition was evaluated by their anticonflict effect in rats when administered through oral route at 32 mg/kg; assay type: functional; summary of the method: as §2
# [9] = Acute toxicity was measured in mice after peroral administration (805-1213); assay type: organism-based; conditions: mouse, in vivo, po
# Summary of the method: (§3)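 Male DS mice, 20-26 g, given compound orally; mortality checked the day after treatment in groups of 10. LD50 by probit method, or by up-and-down method of Brownlee et al. (n = 5) where estimated.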
# Mus musculus [10] = test: Effective dose against pentylenetetrazole intoxicity in mice administered through subcutaneous route; NE = no effect at dose 10 mg/kg; assay type: functional, organism-based; parameters: dose 10 mg/kg
# Mus musculus [11] = test: Percent inhibition against tetrabenazine induced ptosis in mice administered subcutaneously at 50 mg/kg; assay type: functional; conditions: sc, route subcutaneous; summary of the method: as §1
# Mus musculus [12] = test: Effective dose against pentylenetetrazole intoxicity in mice administered through subcutaneous route; assay type: functional; conditions: sc
# Mus musculus [13] = test: Percent inhibition against tetrabenazine induced ptosis in mice administered orally at 100 mg/kg; assay type: functional; conditions: route oral; summary of the method: as §1
# Mus musculus [14] = test: Percent inhibition against tetrabenazine induced ptosis in mice administered orally at 50 mg/kg; assay type: functional; conditions: route oral; summary of the method: as §1
# Mus musculus [15] = test: Percent Inhibition against pentylenetetrazole intoxicity in mice administered orally at 50 mg/kg; assay type: functional; conditions: route oral
# Mus musculus [16] = test: Percent inhibition against pentylenetetrazole intoxicity in mice administered orally at 50 mg/kg; assay type: functional; conditions: route oral
# Mus musculus [17] = test: Effective dose against pentylenetetrazole intoxicity in mice administered orally;NE = no effect at 50 mg/kg; assay type: functional, organism-based; parameters: dose 50 mg/kg
# Mus musculus [18] = test: Percent inhibition against tetrabenazine induced ptosis in mice administered subcutaneously 50 mg/kg; assay type: functional; conditions: sc, route subcutaneous; summary of the method: as §1
# Rattus norvegicus [19] = test: Percent inhibition against anticonflict effect in rats when administered through oral route; at 32 mg/kg; assay type: functional; summary of the method: as §2
# Mus musculus [20] = test: Effective dose against pentylenetetrazole intoxicity in mice administered orally; NE = no effect at 200 mg/kg; assay type: functional, organism-based; parameters: dose 200 mg/kg
# [21] = Acute toxicity was measured in mice after peroral administration; assay type: organism-based; conditions: mouse, in vivo, po; summary of the method: as §3
# Mus musculus [22] = test: Effective dose against pentylenetetrazole intoxicity in mice administered orally; NE = no effect at 50 mg/kg; assay type: functional, organism-based; parameters: dose 50 mg/kg
# Mus musculus [23] = test: Effective dose against pentylenetetrazole intoxicity in mice administered orally; NE = no effect at dose 50 mg/kg; assay type: functional, organism-based; parameters: dose 50 mg/kg
# [24] = Acute toxicity was measured in mice after peroral administration (1293-1506); assay type: organism-based; conditions: mouse, in vivo, po; summary of the method: as §3
# [25] = Mus musculus, po, read-out: ED50
SMILES,ED50 (Mus musculus [1]) [mg/kg],K2 [2] [µM],ED50 (Mus musculus [3]),ED50 (Mus musculus [4]; [25]) [mg/kg],ED50 (Mus musculus [5]; [25]) [mg/kg],IC50 (Rattus norvegicus [7]) [nM],other results
COc1ccc2c(c1)C(c1ccccc1F)=NCC(=O)N2C1CCN(C)CC1,1.24,1.26,inactive,,,,
O=C1C(O)N=C(c2ccccc2F)c2cc(Cl)ccc2N1C1CCNCC1 (stereo not given),,0.14,,12.5,6.51,,ED50 (Rattus norvegicus [6]): 8.8 mg/kg
O=C1CN=C(c2ccccc2F)c2cc(F)ccc2N1C1CCNCC1,,0.15,,32.1,0.38,79,ED50 (Mus musculus [4]): 27.55 mg/kg; inhibition in vivo at 32 mg/kg (Rattus norvegicus [8]): 50%; LD50 [9]: 939 mg/kg
O=C1CN=C(c2ccccc2Cl)c2cc(Cl)ccc2N1C1CCNCC1,9.94,0.017,,12.9,9.59,562,
CC(=O)N1CCC(N2C(=O)CN=C(c3ccccc3)c3ccccc32)CC1,3.25,1.5,,,,,ED50 (Mus musculus [10]): inactive
O=C1C(O)N=C(c2ccccc2F)c2ccccc2N1C1CCNCC1 (stereo not given),0.23,0.36,,,,,ED50 (Mus musculus [10]): inactive
CN1CCC(N2C(=O)CN=C(c3ccc(F)cc3)c3ccccc32)CC1,,68,inactive,,,,inhibition in vivo at 50 mg/kg (Mus musculus [11]): 53%
CCOC(=O)N1CCC(N2C(=O)CN=C(c3ccccc3F)c3cc(Cl)ccc32)CC1,,0.038,,9.09,,,ED50 (Mus musculus [12]): 11.1 mg/kg; inhibition in vivo at 50 mg/kg (Mus musculus [11]): 67%
CN(C)CCCN1c2ccccc2CCc2ccccc21 [IMIPRAMINE],0.8,,,,2.14,85,
CN1CCC(N2C(=O)CN=C(c3ccccc3Cl)c3cc(Cl)ccc32)C1 (stereo not given),,0.05,,5.78,,,inhibition in vivo at 100 mg/kg (Mus musculus [13]): 61%
CN1CCC(N2C(=O)CN=C(c3ccccc3Cl)c3cc(F)ccc32)CC1,,0.014,,5.2,59.3,,
O=C1CN=C(c2ccccc2Cl)c2cc(Cl)ccc2N1C1CCNC1 (stereo not given),12.6,0.027,,9.63,,,inhibition in vivo at 50 mg/kg (Mus musculus [14]): 34%
CN1CCC(N2C(=O)CN=C(c3ccccc3F)c3ccccc32)CC1,0.21,0.2,,,,,inhibition in vivo at 50 mg/kg (Mus musculus [15]): 37.5%
O=C1CN=C(c2ccccc2)c2cc(F)ccc2N1C1CCNCC1,,2,,,0.39,59,inhibition in vivo at 50 mg/kg (Mus musculus [16]): 12.5%; inhibition in vivo at 32 mg/kg (Rattus norvegicus [8]): 60%
CN1CCC(N2C(=O)CN=C(c3ccccc3F)c3cc(Cl)ccc32)C1 (stereo not given),,0.2,,1.1,3.69,,
CN1CCC(N2C(=O)CN=C(c3ccccc3F)c3cc(Cl)c(Cl)cc32)CC1,,0.8,inactive,,,,ED50 (Mus musculus [17]): inactive; inhibition in vivo at 50 mg/kg (Mus musculus [18]): 64%
O=C1CN=C(c2ccccc2)c2ccccc2N1C1CCNCC1,0.06,1.3,inactive,,0.26,29,inhibition in vivo at 32 mg/kg (Rattus norvegicus [19]): 20%; ED50 (Mus musculus [20]): inactive; LD50 [21]: 1240 mg/kg
O=C1CN=C(c2ccccc2F)c2ccccc2N1C1CCNCC1,0.07,0.15,inactive,,,,ED50 (Mus musculus [22]): inactive
O=C1CN=C(c2ccccc2)c2cc(Cl)ccc2N1C1CCNCC1,0.172,0.35,inactive,36.5,0.48,172,ED50 (Mus musculus [23]): inactive; LD50 [24]: 1390 mg/kg; ED50 (Mus musculus [5]): 0.48 mg/kg; ED50 (Rattus norvegicus [6]): 11.8 mg/kg
CCOC(=O)N1CCC(N2C(=O)CN=C(c3ccccc3Cl)c3cc(Cl)ccc32)CC1,,0.02,,1.95,,,inhibition in vivo at 50 mg/kg (Mus musculus [11]): 16%
